These results are taken from paper PMC3607822 (The Journal of General Physiology, 2013).

In assay [1] the target is CNGA3 N2R-A, 613X channels (Homo sapiens, UniProt Q16281, R101A/R103A). Kind of assay: Inside-out patch clamp, CNGA3 N2R-A, 613X. In kind it is biochemical. For orientation: The patch-clamp technique gives a direct electrical read-out from membranes.
Assay [2] has as its target CNGA3 ΔN (2-156), 613X channels (Homo sapiens, UniProt Q16281). Kind of assay: Inside-out patch clamp, CNGA3 ΔN. In kind it is biochemical.
The target in assay [3] is CNGA3 D609K channels (Homo sapiens, UniProt Q16281, D609K). Kind of assay: Inside-out patch clamp, CNGA3 D609K. In kind it is biochemical. Conditions: estimated using tetracaine block.
The target in assay [4] is CNGA3 ΔN (51-107), 613X channels (Homo sapiens, UniProt Q16281, DEL51-107). In words: Inside-out patch clamp, CNGA3 ΔN. In kind it is biochemical.
Assay [5] concerns the target CNGA3 N5R-A, 613X channels (Homo sapiens, UniProt Q16281, R72A/R75A/R81A/R82A/R86A). In words: Inside-out patch clamp, CNGA3 N5R-A, 613X. In kind it is biochemical.
Assay [6] addresses CNGA3 ΔN (2-156) channels (Homo sapiens, UniProt Q16281). Kind of assay: Inside-out patch clamp, CNGA3 ΔN. In kind it is biochemical.
For assay [7], the target named is T1, A3-N7R-A,RR-QQ+B3 channels (Homo sapiens, UniProt Q16281+Q9NQW8, R101A/R103A/R643Q/R646Q/R72A/R75A/R81A/R82A/R86A).
T1 sequence (Q16281 1-694 R72A/R75A/R81A/R82A/R86A/R101A/R103A/R643Q/R646Q): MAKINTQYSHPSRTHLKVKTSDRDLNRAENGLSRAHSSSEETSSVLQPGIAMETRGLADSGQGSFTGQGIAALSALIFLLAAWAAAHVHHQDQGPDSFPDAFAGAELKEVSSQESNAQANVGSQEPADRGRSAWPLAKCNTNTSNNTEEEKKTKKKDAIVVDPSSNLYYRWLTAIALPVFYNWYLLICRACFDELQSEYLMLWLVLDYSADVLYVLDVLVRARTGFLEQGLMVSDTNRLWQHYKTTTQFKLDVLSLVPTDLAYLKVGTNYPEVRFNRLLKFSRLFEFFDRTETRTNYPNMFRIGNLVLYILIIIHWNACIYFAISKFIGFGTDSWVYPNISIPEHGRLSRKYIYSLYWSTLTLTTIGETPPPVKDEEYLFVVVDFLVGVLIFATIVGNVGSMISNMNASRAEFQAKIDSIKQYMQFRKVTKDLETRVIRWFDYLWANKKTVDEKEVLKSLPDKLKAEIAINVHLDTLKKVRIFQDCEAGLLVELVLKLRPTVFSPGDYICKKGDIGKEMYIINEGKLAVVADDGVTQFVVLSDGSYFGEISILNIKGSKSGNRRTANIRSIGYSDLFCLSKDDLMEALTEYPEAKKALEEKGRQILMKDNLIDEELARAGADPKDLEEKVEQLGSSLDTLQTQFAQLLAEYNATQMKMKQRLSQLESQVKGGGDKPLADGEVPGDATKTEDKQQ
T1 sequence (Q9NQW8 1-809): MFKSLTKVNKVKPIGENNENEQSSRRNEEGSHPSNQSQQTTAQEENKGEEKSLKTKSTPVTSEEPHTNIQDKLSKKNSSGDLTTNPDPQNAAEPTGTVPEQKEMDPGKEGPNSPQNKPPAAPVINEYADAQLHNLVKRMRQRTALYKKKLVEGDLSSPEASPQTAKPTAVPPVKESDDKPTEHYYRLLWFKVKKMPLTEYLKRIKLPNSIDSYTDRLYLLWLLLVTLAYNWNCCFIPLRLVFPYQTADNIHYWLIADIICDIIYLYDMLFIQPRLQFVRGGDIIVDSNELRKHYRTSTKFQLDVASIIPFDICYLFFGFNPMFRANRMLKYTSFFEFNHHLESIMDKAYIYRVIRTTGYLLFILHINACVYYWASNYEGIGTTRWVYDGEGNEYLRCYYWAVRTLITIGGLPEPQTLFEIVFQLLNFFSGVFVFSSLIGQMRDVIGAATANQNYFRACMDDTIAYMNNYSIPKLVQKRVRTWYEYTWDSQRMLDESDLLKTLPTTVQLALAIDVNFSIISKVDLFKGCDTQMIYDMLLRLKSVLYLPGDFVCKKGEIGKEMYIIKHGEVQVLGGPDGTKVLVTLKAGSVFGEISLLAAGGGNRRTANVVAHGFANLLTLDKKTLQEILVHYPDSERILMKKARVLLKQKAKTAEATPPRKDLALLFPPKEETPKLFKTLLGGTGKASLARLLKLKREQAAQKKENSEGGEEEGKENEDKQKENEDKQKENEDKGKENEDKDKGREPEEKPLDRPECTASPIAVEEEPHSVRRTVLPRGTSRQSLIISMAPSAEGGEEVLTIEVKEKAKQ
In words: Inside-out patch clamp, A3-N7R-A,RR-QQ+B3. In kind it is biochemical. Summed up: (§1)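 Subunit cRNAs (~20 ng, B in excess over A) injected into stage IV Xenopus oocytes; inside-out patches 2–7 d later, 20–22°C, symmetric 130 mM NaCl, 0.2 mM EDTA, 3 mM Hepes pH 7.2. Heteromer formation checked by 25 µM l-cis-diltiazem with 1 mM cGMP. diC8 phosphoinositides applied intracellularly in phosphatase-inhibitor cocktail. cGMP dose–response at +80 mV, leak-subtracted, Hill fit before/after for K1/2; mean ± SEM.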

Assay [8] addresses GST fusion of CNGA3 N-terminal region (A3N, amino acids 1–164) (Homo sapiens, UniProt Q16281). Kind of assay: In vitro PIP3-agarose bead pull-down, A3N. In kind it is binding. Conditions: PIP3-agarose beads, anti-GST immunoblot. The essentials:
(§2)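 Recombinant GST fusions of channel fragments expressed in E. coli and purified; soluble fraction kept after 20,000 g, 4°C, 30 min. Protein (2 µg/ml) rocked with PIP3- or control agarose beads, 2 h, 4°C, in 10 mM Hepes pH 7.4, 50 mM NaCl, 2 mM EDTA, 0.25% Triton X-100, 0.25% NP-40. Five washes, elution in sample buffer, reducing SDS gel, anti-GST (1:2,000, overnight) immunoblot, chemiluminescence; […].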
(In general: In western blotting, separated proteins are transferred to a membrane and probed.)

Assay [9] has as its target GST fusion A3C7K/R-A (Homo sapiens, UniProt Q16281, K624A/K629A/K657A/K659A/R643A/R646A/R661A). Kind of assay: In vitro PIP3-agarose bead pull-down, A3C7K/R-A. In kind it is binding. Conditions: PIP3-agarose beads, anti-GST immunoblot; compared with A3C. The essentials:
as §2

Assay [10] concerns the target A2ΔN+B3 channels (UniProt Q00195+Q9NQW8, DEL61-90). In words: Inside-out patch clamp, A2ΔN+B3. In kind it is biochemical, rat, human. To be noted: 1 µM PIP3. Summed up:
as §1

Assay [11] has as its target A2ΔN+B1 channels (UniProt Q00195+Q14028, DEL61-90). In words: Inside-out patch clamp, A2ΔN+B1. In kind it is biochemical, rat, human. Conditions: 1 µM PIP3. The essentials:
as §1

Assay [12] deals with PA-LP+RR-QQ CNGA3 channels. Kind of assay: Inside-out patch clamp, coexpression of A3 PA-LP with A3 RR-QQ. In kind it is biochemical, human. To be noted: 1 µM PIP3.
[13] abbreviates: read-out: K1/2 cGMP, +80 mV, no PIPn.

As usually defined, the Hill coefficient is the slope factor of the fitted curve. As for `Nc1nc2c(ncn2[C@@H]2O[C@@H]3COP(=O)(O)O[C@H]3[C@H]2O)c(=O)[nH]1` [cGMP, cyclic guanosine monophosphate], the Hill coefficient in assay [1] (cGMP activation) was 1.68 ± 0.03 (4); in [2] (cGMP activation), 1.66 ± 0.10 (6); in assay [4] (cGMP activation) it was 1.90 ± 0.06 (4); in assay [5] (cGMP activation) it was 1.71 ± 0.05 (8); in assay [6] (cGMP activation) it was 1.77 ± 0.07 (9). In addition, the EC50 amounted to 16.1 ± 0.59 µM in assay [1] (setting [13]); 15.8 ± 2.8 µM in [2] (setting [13]); 11.1 ± 2.28 µM in assay [4] (setting [13]); 16.7 ± 0.98 µM in [5] (setting [13]); 9.16 ± 0.65 µM in [6] (setting [13]). For the same molecule, in assay [3], the “Po max cGMP” value is reported as 0.78 ± 0.01.

With “phosphatidylinositol (3,4,5)-trisphosphate [PIP3]”, the “regulation of apparent cGMP affinity” value in [7] (10 µM PIP2 or 1 µM PIP3) was “insensitive to regulation”. Also, the “percent change in K1/2 cGMP caused by PIP3” value in [7] (10 µM PIP3) came to 2 ± 8%. Further, the “in vitro PIP3 binding” value was “able to directly bind PIP3” in assay [8] and “attenuated binding to PIP3 beads” in [9]. Also, the “regulation of K1/2 cGMP by PIP3” value in assay [10] and in [11] was “insensitive to regulation by PIP3” in each case. For the same molecule, the “Imax cAMP/cGMP (PIP3/control)” value in [12] came to 1.67 ± 0.06.
